Measured values collected from several papers.
Each line is one published result; the experiments were not run side by side. pEC50, pIC50: −log10 of the molar value.

| Structure (SMILES) | cell line | test | setting | quantity | result |
| --- | --- | --- | --- | --- | --- |
| CC(=NNC(=O)c1ccccc1O)c1ccc(Nc2nnc(-c3ccc(Cl)cc3)c3ccccc23)cc1 | HepG2 | cell growth or viability, MTT | 5 µM | cell death | 84.2% |
| CC(=O)c1nn(-c2ccc(C)cc2)/c(=N/N=C(\C)c2ccc(NC(=O)c3ccccc3)cc2)s1 | HepG2 | cell growth or viability, MTT | 0.625 µM | viability | 5.4% |
| O=C(Nc1ccccc1)Nc1cccc(Br)c1 | LAD2 | degranulation |  | pIC50 | 4.66 |
| C[C@H]1Oc2cc(cnc2N)-c2c(nn(C)c2C#N)CN(C)C(=O)c2ccc(F)cc21 | A-431 | cell growth or viability |  | pIC50 | < 5.00 |
| CNc1ncc2c(/C=C/C(=O)N3CCCC3)nn(CC3CCCC3)c2n1 | OE33 | cell growth or viability, resazurin | 5 days | pEC50 | < 4.52 |
| O=C(Nc1ccc(Oc2nnc(-c3ccc(Cl)cc3)c3ccccc23)cc1)c1cccc([N+](=O)[O-])c1 | HepG2 | cell growth or viability, MTT | 2.5 µM | cell death | 96.4% |
| CC(C)(C)c1cnc(CSc2cnc(NC(=O)C3CCN(C(=O)COCCOCCSc4cccc5c4C(=O)N(C4CCC(=O)NC4=O)C5=O)CC3)s2)o1 (stereo not drawn) | HH | cell growth or viability, CCK-8 | 1 µM | viability | 7.67% |
| CC(=NNC(=S)Nc1ccccc1)c1ccc(Nc2nnc(-c3ccc(Cl)cc3)c3ccccc23)cc1 | HepG2 | cell growth or viability, MTT | 5 µM | cell death | 95.1% |
| CNc1ncc2c(/C=C/C(=O)N3CCC(COC)CC3)nn(Cc3cccc(C)c3)c2n1 | OE33 | cell growth or viability, resazurin | 5 days | pEC50 | < 4.52 |
| O=C(Nc1ccccc1)Nc1ccc(Oc2nnc(-c3ccc(Cl)cc3)c3ccccc23)cc1 | HepG2 | cell growth or viability, MTT | 0.625 µM | cell death | 94.7% |
| CN(C)C1CCN(C(=O)/C=C/c2nn(CC3CCCC3)c3ncnc(N)c23)CC1 | OE33 | cell growth or viability, resazurin | 5 days | pEC50 | < 4.52 |
| CC(C)OC(=O)C(n1cccn1)n1cccn1 | A-431 | cell growth or viability, MTT | 72 h | pIC50 | < 4.30 |
| C=CC(=O)NC1CCN(c2ncc3ncnc(Nc4ccc(Oc5ccc6c(c5)ncn6C)c(C)c4)c3n2)CC1 | DMS-273 | cell growth or viability |  | pEC50 | 6.47 |
| CC(=O)c1nn(-c2ccccc2Cl)/c(=N/N=C(\C)c2ccc(NC(=O)c3ccccc3)cc2)s1 | HepG2 | cell growth or viability, MTT | 0.156 µM | viability | 30.2% |
| CC(=NNC(=O)c1ccccc1Br)c1ccc(Nc2nnc(-c3ccc(Cl)cc3)c3ccccc23)cc1 | HepG2 | cell growth or viability, MTT | 0.312 µM | cell death | 14.6% |
| CC(C)(C)c1cnc(CSc2cnc(NC(=O)C3CCN(CCCCSc4cccc5c4C(=O)N(C4CCC(=O)NC4=O)C5=O)CC3)s2)o1 (stereo not drawn) | HH | cell growth or viability, CCK-8 | 0.15 µM | viability | 36.9% |
| CCOC(=O)c1nn(-c2cccc(Cl)c2)/c(=N/N=C(\C)c2ccc(NC(=O)c3ccccc3)cc2)s1 | HepG2 | cell growth or viability, MTT | 0.156 µM | viability | 25.9% |

| Structure (SMILES) | cell line | test | setting | quantity | result |
| --- | --- | --- | --- | --- | --- |
| CC(C)(C)c1cnc(CSc2cnc(NC(=O)C3CCN(CCCCCCCCSc4cccc5c4CN(C4CCC(=O)NC4=O)C5=O)CC3)s2)o1 (stereo not drawn) | HH | cell growth or viability, trypan blue | 48 h | pIC50 | 6.94 |
| O=C(Nc1ccc([N+](=O)[O-])cc1)Nc1cccc(C(F)(F)F)c1 | LAD2 | degranulation |  | pIC50 | 6.12 |
| CNc1ncc2c(/C=C/C(=O)N3CCCCC3)nn(CC3CCCC3)c2n1 | OE33 | cell growth or viability, resazurin | 5 days | pEC50 | < 4.52 |
| CC(=NNC(=O)c1cccnc1)c1ccc(Nc2nnc(-c3ccc(Cl)cc3)c3ccccc23)cc1 | HepG2 | cell growth or viability, MTT | 10 µM | cell death | 96.8% |
| CC(C)(C)c1cnc(CSc2cnc(NC(=O)C3CCN(C(=O)CCCSc4cccc5c4C(=O)N(C4CCC(=O)NC4=O)C5=O)CC3)s2)o1 (stereo not drawn) | HH | cell growth or viability, CCK-8 | 0.5 µM | viability | 17.8% |
| O=C(Nc1ccc(C(F)(F)F)cc1)Nc1cccc(Br)c1 | LAD2 | degranulation |  | pIC50 | 5.91 |
| COC(=O)/C=C/c1nn(CC2CCCC2)c2ncnc(N)c12 | OE33 | cell growth or viability, resazurin | 5 days | pEC50 | < 4.52 |
| CC(=O)Nc1ccc(Oc2nnc(-c3ccc(Cl)cc3)c3ccccc23)cc1 | HepG2 | cell growth or viability, MTT | 1.25 µM | cell death | 92.9% |
| CC(C)(C)c1cnc(CSc2cnc(NC(=O)C3CCN(CCCCCSc4cccc5c4CN(C4CCC(=O)NC4=O)C5=O)CC3)s2)o1 (stereo not drawn) | HH | cell growth or viability, CCK-8 | 1 nM | viability | 96.6% |
| CC(=NNC(N)=S)c1ccc(Nc2nnc(-c3ccc(Cl)cc3)c3ccccc23)cc1 | HepG2 | cell growth or viability, MTT | 1.25 µM | cell death | 92.3% |
| CNc1ncc2c(/C=C/C(=O)N3CCC(OC)CC3)nn(Cc3ccc(OC)cc3)c2n1 | OE33 | cell growth or viability, resazurin | 5 days | pEC50 | 5.79 |
| CCOC(=O)c1nn(-c2cccc(Cl)c2)/c(=N/N=C(\C)c2ccc(NC(=O)c3ccc(Cl)cc3)cc2)s1 | HepG2 | cell growth or viability, MTT | 1.25 µM | viability | 2.59% |
| CNc1ncc2c(/C=C/C(=O)N3CCC(OC)CC3)nn(Cc3ccccc3C)c2n1 | OE33 | cell growth or viability, resazurin | 5 days | pEC50 | 5.11 |
| O=C(Nc1ccccc1)Nc1cc(Br)cc(C(F)(F)F)c1 | LAD2 | degranulation |  | pIC50 | 5.10 |
| CNc1ncc2c(/C=C/C(=O)N3CCC(OC)CC3)nn(CC(C)(C)C)c2n1 | OE33 | cell growth or viability, resazurin | 5 days | pEC50 | < 4.52 |
| CC(C)(C)c1cnc(CSc2cnc(NC(=O)C3CCN(CCCCCCCSc4cccc5c4C(=O)N(C4CCC(=O)NC4=O)C5=O)CC3)s2)o1 (stereo not drawn) | HH | cell growth or viability, CCK-8 | 0.1 µM | viability | 92.7% |
